NSD2 HMT inh = NSD2 (human) methyltransferase inhibition. NSD2 peptide methylation, AlphaScreen, 120 min. inhibition, % at 12.5 µM. 0.54% of 310,000 active; in the data active = inhibition above about 50%
CASP6 VEID inh = inhibitors of human caspase-6 | P55212 | inhibition, % at 12.5 µM | purified caspase-6, Z-VEID-R110 cleavage fluorescence | 0.53% of 350,000 active;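 active = mean inhibition across replicates at least about 35%, with every replicate also reaching that limit, limit read from the data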;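 also: 0% = median of neutral control wells and 100% = no fluorescence left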
UHRF1 MBD2 ctr = human UHRF1 methylated DNA binding inhibitors; 0.75% of 370,000 active; Q96T88; inhibition, % at 4.4 µM; UHRF1 binding to methylated oligo, TR-FRET; in the data active = inhibition above about 21%;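 also: UHRF1 SRA domain binding a hemimethylated CpG hairpin DNA probe; 0% = median of test compound wells and 100% = reference inhibitor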
LEDGF integ inh = blocks HIV-1 LEDGF/p75-dependent DNA integration; TR-FRET IN-LEDGF/p75 DNA integration, Eu/Cy5; inhibition, % at 3.7 µM; 0.64% of 370,000 active; AID 743269;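 active = inhibition above the screen-wide mean plus 3 SD, cut at about 13% in these data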;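 also: signal is the Cy5 over europium emission ratio at 671 and 618 nm; 0% = plate median of compound wells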
TDP2 inh = TDP2 (human) inhibition, absorbance primary screen. O95551. recombinant TDP2, T5PNP hydrolysis, p-nitrophenol absorbance 415 nm. inhibition, % at 12.8 µM. 0.34% of 370,000 active;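 active = inhibition above the mean of all tested compounds plus 3 SD, set per campaign, cut at about 25% in these data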;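 also: 0% = DMSO with enzyme and 100% = buffer with substrate but no TDP2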
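Assay system: Recombinant human TDP2 | Quantity: 120 nM TDP2 per well | Incubation: 2 h at 37 °C | Signal: Epi absorbance | Evaluation: Percent inhibition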
MBD2 inh = MBD2-methylated oligo binding inhibition | Q9UBB5 | TR-FRET, MBD2 binding to methylated oligonucleotide | inhibition, % at 4.4 µM | 0.31% of 370,000 active; in the data active = inhibition above about 13%
Target sequence (Q9UBB5 whole entry, looked up): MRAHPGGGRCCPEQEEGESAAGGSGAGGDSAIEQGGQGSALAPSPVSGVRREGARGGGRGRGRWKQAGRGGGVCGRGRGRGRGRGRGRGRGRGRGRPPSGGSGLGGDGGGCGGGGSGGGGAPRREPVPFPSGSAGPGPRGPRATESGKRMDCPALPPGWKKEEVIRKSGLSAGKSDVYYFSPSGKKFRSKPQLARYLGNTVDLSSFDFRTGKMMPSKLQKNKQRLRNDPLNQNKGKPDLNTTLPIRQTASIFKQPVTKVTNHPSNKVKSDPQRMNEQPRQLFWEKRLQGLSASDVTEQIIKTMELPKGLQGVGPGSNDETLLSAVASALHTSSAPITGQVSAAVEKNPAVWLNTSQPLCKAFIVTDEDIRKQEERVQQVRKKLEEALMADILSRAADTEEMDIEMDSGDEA
An asterisk follows results filed as active. Shown are actives, neighbours in structure and some others; about 1.8% of the full set was active somewhere.

Results for O=Cc1cscc1[B-](F)(F)F ?
CASP6 VEID inh: 66*; UHRF1 MBD2 ctr: 0; LEDGF integ inh: 2; TDP2 inh: 2; MBD2 inh: 2

What do the screens show for `COc1ccccc1N(C(C)=O)C1=C(Cl)C(=O)c2ccccc2C1=O`?
NSD2 HMT inh: 37; CASP6 VEID inh: 23; UHRF1 MBD2 ctr: 7; LEDGF integ inh: 2; TDP2 inh: 23; MBD2 inh: -5

Results for CCC(=O)Nc1ccc2c(c1)C(=O)N(C)[C@H]1CC[C@@H](CC(=O)NCCc3ccncc3)O[C@@H]1CO2 ?
CASP6 VEID inh: -1

How did CC1(c2nnc(-c3ccccc3)o2)CC(c2cccnc2)=NO1 (centres undefined) do in these assays?
CASP6 VEID inh: 2; UHRF1 MBD2 ctr: -2; LEDGF integ inh: -3; TDP2 inh: 2; MBD2 inh: -1

What do the screens show for `COc1ccc(-c2csc(N(CCCN(C)C)C(=O)c3ccccc3C)n2)cc1`?
NSD2 HMT inh: 17; CASP6 VEID inh: -33; UHRF1 MBD2 ctr: 0; LEDGF integ inh: 1; TDP2 inh: 4; MBD2 inh: 4

How did CCCn1c(SCC(=O)c2cc(C)n(C3CC3)c2C)n[nH]c1=O do in these assays?
NSD2 HMT inh: 4; CASP6 VEID inh: -1; UHRF1 MBD2 ctr: 26*; LEDGF integ inh: -2; TDP2 inh: 8; MBD2 inh: -4

How did Oc1cc(Nc2cccnc2)cc2cccnc12 do in these assays?
CASP6 VEID inh: 36*; UHRF1 MBD2 ctr: 0; LEDGF integ inh: 0; TDP2 inh: -9; MBD2 inh: -6

What do the screens show for `CC1=NN(c2ccccc2C)C(=O)C1`?
NSD2 HMT inh: 1; CASP6 VEID inh: 0; UHRF1 MBD2 ctr: 5; LEDGF integ inh: 9; TDP2 inh: 51*; MBD2 inh: -9

How did O=C(CCN1C(=O)C2C3C=CC(C3)C2C1=O)NCc1cccnc1 (centres undefined) do in these assays?
NSD2 HMT inh: -1; UHRF1 MBD2 ctr: 22*; LEDGF integ inh: 0; TDP2 inh: 1; MBD2 inh: 7

What do the screens show for `CC(C)c1ccc(C(=O)NCCCN2CCOCC2)cc1`?
CASP6 VEID inh: -15; UHRF1 MBD2 ctr: 0; LEDGF integ inh: -3; TDP2 inh: 4; MBD2 inh: -2

What do the screens show for `NC(=O)c1c(NC(=O)C2CC=CCC2C(=O)O)sc2c1CCCCC2` (centres undefined)?
NSD2 HMT inh: 3; CASP6 VEID inh: 52*; UHRF1 MBD2 ctr: 3; LEDGF integ inh: 0; TDP2 inh: 14; MBD2 inh: 7

How did Nc1ccc2cn[nH]c2c1 do in these assays?
CASP6 VEID inh: 44*; UHRF1 MBD2 ctr: -5; LEDGF integ inh: 1; TDP2 inh: 1; MBD2 inh: -4

What do the screens show for `CC1CCc2c(sc(NC(=O)/C=C/c3cccs3)c2C(=O)O)C1` (centres undefined)?
NSD2 HMT inh: 5; CASP6 VEID inh: 24; UHRF1 MBD2 ctr: -2; LEDGF integ inh: 31*; TDP2 inh: -7; MBD2 inh: -2

How did Nc1nc(N)c2cc(CNc3ccc(Cl)c(Cl)c3)ccc2n1 do in these assays?
NSD2 HMT inh: 8; CASP6 VEID inh: 26; UHRF1 MBD2 ctr: 22*; LEDGF integ inh: -2; TDP2 inh: -9; MBD2 inh: 12

How did CN(C)c1cccc(C(=O)OCc2cc(=O)oc3cc(O)ccc23)c1 do in these assays?
UHRF1 MBD2 ctr: 24*; LEDGF integ inh: 5; TDP2 inh: 4; MBD2 inh: 8

What do the screens show for `O=C(C[C@H]1CC[C@@H](NC(=O)CN2CCOCC2)[C@H](CO)O1)NC1CCCCC1`?
CASP6 VEID inh: 0

What do the screens show for `COc1ccc(-c2ccc([C@@H]3[C@@H](CO)N4C(=O)CNC[C@@H]34)cc2)cc1`?
CASP6 VEID inh: 11

How did NC(=O)Cn1c(=O)n(Cc2ccco2)c(=O)c2c3c(sc21)CCCCC3 do in these assays?
NSD2 HMT inh: 30; UHRF1 MBD2 ctr: 21*; LEDGF integ inh: 6; TDP2 inh: -1; MBD2 inh: 4

What do the screens show for `CCOc1ccc(-c2n[nH]c(=S)n2Cc2ccccc2)cc1`?
NSD2 HMT inh: 0; CASP6 VEID inh: 37*; UHRF1 MBD2 ctr: 2; LEDGF integ inh: -2; TDP2 inh: -6; MBD2 inh: -2

How did CO/N=C\C(=N\Nc1ccc(OC)cc1)C(=O)c1ccccc1 do in these assays?
NSD2 HMT inh: 1; UHRF1 MBD2 ctr: 38*; LEDGF integ inh: 0; TDP2 inh: -12; MBD2 inh: -6

What do the screens show for `CC(C)NC(=O)N[C@@H]1C=C[C@H](CC(=O)NCCN2CCCC2)O[C@@H]1CO`?
CASP6 VEID inh: 0

How did O=C(Cc1cccc2ccccc12)NN1C(=O)CSC1=S do in these assays?
NSD2 HMT inh: 4; CASP6 VEID inh: -2; UHRF1 MBD2 ctr: -2; LEDGF integ inh: 1; TDP2 inh: 3; MBD2 inh: 0

Results for O=S(=O)(Nc1cc(Sc2cccc3cccnc23)c(O)c2ccccc12)c1ccc(F)cc1 ?
NSD2 HMT inh: 14; CASP6 VEID inh: 0; UHRF1 MBD2 ctr: -15; LEDGF integ inh: 24*; TDP2 inh: 24; MBD2 inh: -37

Results for C[C@@H]1CCCCO[C@H](CN(C)C(=O)Nc2cccc3ccccc23)[C@H](C)CN([C@@H](C)CO)C(=O)c2cc(NC(=O)Nc3ccc4c(c3)OCO4)ccc2O1 ?
CASP6 VEID inh: -2

Results for C[C@@H]1O[C@@H](O[C@H]2[C@H](O)[C@@H](O)[C@H](Oc3c(-c4ccc(O)c(O)c4)oc4cc(O)cc(O)c4c3=O)O[C@@H]2CO)[C@H](O)[C@H](O)[C@H]1O ?
UHRF1 MBD2 ctr: 8; LEDGF integ inh: 7; TDP2 inh: -3; MBD2 inh: 2

Results for C[C@H]1CCCCO[C@@H](CN(C)S(=O)(=O)c2cn(C)cn2)[C@@H](C)CN([C@@H](C)CO)C(=O)c2cc(NC(=O)Nc3ccccc3)ccc2O1 ?
CASP6 VEID inh: 0

What do the screens show for `Cc1nn(-c2cccc(Cl)c2)c2c1C(c1ccncc1)C(C#N)=C(N)O2` (centres undefined)?
NSD2 HMT inh: 0; UHRF1 MBD2 ctr: 3; LEDGF integ inh: 0; TDP2 inh: 22; MBD2 inh: -2

Results for COc1ccc(CN=C(N)N=C(N)N)cc1Cl ?
NSD2 HMT inh: -8; CASP6 VEID inh: 56*; UHRF1 MBD2 ctr: -1; LEDGF integ inh: -5; TDP2 inh: 2; MBD2 inh: 1

What do the screens show for `O=C(NN=C1CCCC1)c1n[nH]c2c1CCC2`?
NSD2 HMT inh: -2; CASP6 VEID inh: 59*; UHRF1 MBD2 ctr: -3; LEDGF integ inh: -1; TDP2 inh: 3; MBD2 inh: -6

Source: PubChem BioAssay (several laboratories)
